Tests used:
[1] = test system: K562; experiment: Induction of cell cycle arrest in human K562 cells assessed as accumulation at G2/M phase after 24 hrs by propidium iodide staining-based flow cytometry (reference value: 14.29%); type: functional
Procedure, shortened: (§1)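 Exponentially growing K562 cells treated 24 or 72 h; cells stained with propidium iodide and cell-cycle distribution (sub-G1, G0/G1, S, G2/M, %) measured by flow cytometry; untreated cells as control.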

[2] = test system: K562; experiment: Induction of apoptosis in human K562 cells assessed as Bcl2 protein level after 72 hrs by Western blotting method (reference value: 7.90%); type: functional
[3] = test system: K562; experiment: Induction of cell cycle arrest in human K562 cells assessed as accumulation at S phase after 24 hrs by propidium iodide staining-based flow cytometry (reference value: 48.38%); type: functional; procedure, shortened: as §1
[4] = test system: K562; experiment: Induction of apoptosis in human K562 cells assessed as living cells after 72 hrs by annexin V-FITC/propidium iodide staining based flow cytometry (reference value: 84.31%); type: functional
Procedure, shortened: (§2)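 K562 cells treated 24 or 72 h, double-stained with Annexin V-FITC/PI and analysed by flow cytometry to give percentages of live, apoptotic and necrotic cells; apoptotic and necrotic responses expressed as specific apoptosis or specific necrosis (%).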

[5] = test system: K562; experiment: Induction of apoptosis in human K562 cells assessed as Bax protein level after 24 hrs by Western blotting method (reference value: 16.13%); type: functional
[6] = test system: K562; experiment: Induction of specific necrosis in human K562 cells after 24 hrs by annexin V-FITC/propidium iodide staining based flow cytometry; type: functional; design: concentration or dose not given beside the values; procedure, shortened: as §2
[7] = test system: Jurkat; experiment: Antiproliferative activity against human Jurkat cells after 72 hrs by MTT assay; type: functional, cell-based
Procedure, shortened: (§3)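 Human tumour lines and MRC-5 foetal lung fibroblasts (normal-cell comparator) exposed to compounds for 72 h; viability read by standard MTT assay. IC50 taken as concentration inhibiting growth by 50% versus untreated control; means of three independent experiments, coefficients of variation under 10%.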

[8] = test system: MRC5; experiment: Cytotoxicity against human MRC5 cells after 72 hrs by MTT assay; type: cell-based; settings: MRC5, 72 h; procedure, shortened: as §3
[9] = test system: MCF7; experiment: Antiproliferative activity against human MCF7 cells after 72 hrs by MTT assay; type: functional, cell-based; settings: MCF7, 72 h; procedure, shortened: as §3
[10] = test system: K562; experiment: Induction of apoptosis in human K562 cells assessed as cleaved PARP level after 72 hrs by Western blotting method (reference value: 18.36%); type: functional
[11] = test system: K562; experiment: Induction of apoptosis in human K562 cells assessed as late apoptotic cells after 24 hrs by annexin V-FITC/propidium iodide staining based flow cytometry (reference value: 4.58%); type: functional; procedure, shortened: as §2
[12] = test system: K562; experiment: Induction of apoptosis in human K562 cells assessed as cleaved PARP level after 24 hrs by Western blotting method (reference value: 36.17%); type: functional
[13] = test system: K562; experiment: Induction of cell cycle arrest in human K562 cells assessed as accumulation at Sub-G1 phase after 24 hrs by propidium iodide staining-based flow cytometry (reference value: 1.05%); type: functional; procedure, shortened: as §1
[14] = test system: Raji; experiment: Antiproliferative activity against human Raji cells after 72 hrs by MTT assay; type: functional, cell-based; procedure, shortened: as §3
[15] = test system: K562; experiment: Induction of cell cycle arrest in human K562 cells assessed as accumulation at S phase after 72 hrs by propidium iodide staining-based flow cytometry (reference value: 35.73%); type: functional; procedure, shortened: as §1
[16] = test system: HT-29; experiment: Antiproliferative activity against human HT-29 cells after 72 hrs by MTT assay; type: functional, cell-based; settings: HT-29, 72 h; procedure, shortened: as §3
[17] = test system: K562; experiment: Induction of apoptosis in human K562 cells assessed as late apoptotic cells after 72 hrs by annexin V-FITC/propidium iodide staining based flow cytometry (reference value: 5.24%); type: functional; procedure, shortened: as §2
[18] = test system: K562; experiment: Induction of apoptosis in human K562 cells assessed as living cells after 24 hrs by annexin V-FITC/propidium iodide staining based flow cytometry (reference value: 85.85%); type: functional; procedure, shortened: as §2
[19] = test system: K562; experiment: Induction of apoptosis in human K562 cells assessed as early apoptotic cells after 24 hrs by annexin V-FITC/propidium iodide staining based flow cytometry (reference value: 8.09%); type: functional; procedure, shortened: as §2
[20] = test system: K562; experiment: Induction of apoptosis in human K562 cells assessed as caspase 3 level after 24 hrs by Western blotting method (reference value: 42.77%); type: functional
[21] = test system: HeLa; experiment: Antiproliferative activity against human HeLa cells after 72 hrs by MTT assay; type: functional, cell-based; procedure, shortened: as §3
[22] = test system: K562; experiment: Induction of cell cycle arrest in human K562 cells assessed as accumulation at G0/G1 phase after 24 hrs by propidium iodide staining-based flow cytometry (reference value: 36.28%); type: functional; procedure, shortened: as §1
[23] = test system: K562; experiment: Induction of apoptosis in human K562 cells assessed as caspase 3 level after 72 hrs by Western blotting method (reference value: 17.05%); type: functional
[24] = test system: K562; experiment: Induction of apoptosis in human K562 cells assessed as Bcl2 protein level after 24 hrs by Western blotting method (reference value: 22.81%); type: functional
[25] = test system: K562; experiment: Induction of apoptosis in human K562 cells assessed as Bax protein level after 72 hrs by Western blotting method (reference value: 32.81%); type: functional
[26] = test system: K562; experiment: Induction of cell cycle arrest in human K562 cells assessed as accumulation at G2/M phase after 72 hrs by propidium iodide staining-based flow cytometry (reference value: 15.31%); type: functional; procedure, shortened: as §1
[27] = test system: K562; experiment: Induction of specific apoptosis in human K562 cells after 24 hrs by annexin V-FITC/propidium iodide staining based flow cytometry; type: functional; design: concentration or dose not given beside the values; procedure, shortened: as §2
[28] = test system: K562; experiment: Induction of apoptosis in human K562 cells assessed as early apoptotic cells after 72 hrs by annexin V-FITC/propidium iodide staining based flow cytometry (reference value: 3.22%); type: functional; procedure, shortened: as §2
[29] = test system: K562; experiment: Induction of specific necrosis in human K562 cells after 72 hrs by annexin V-FITC/propidium iodide staining based flow cytometry; type: functional; design: concentration or dose not given beside the values; procedure, shortened: as §2
[30] = test system: K562; experiment: Induction of specific apoptosis in human K562 cells after 72 hrs by annexin V-FITC/propidium iodide staining based flow cytometry; type: functional; design: concentration or dose not given beside the values; procedure, shortened: as §2
[31] = test system: K562; experiment: Induction of apoptosis in human K562 cells assessed as necrotic cells after 24 hrs by annexin V-FITC/propidium iodide staining based flow cytometry (reference value: 1.50%); type: functional; procedure, shortened: as §2
[32] = test system: K562; experiment: Antiproliferative activity against human K562 cells after 72 hrs by MTT assay; type: functional, cell-based; procedure, shortened: as §3
[33] = test system: K562; experiment: Induction of cell cycle arrest in human K562 cells assessed as accumulation at Sub-G1 phase after 72 hrs by propidium iodide staining-based flow cytometry (reference value: 3.04%); type: functional; procedure, shortened: as §1
[34] = Antiproliferative activity against human HL60 cells after 72 hrs by MTT assay; type: functional, cell-based, HL-60; procedure, shortened: as §3
[35] = test system: K562; experiment: Induction of apoptosis in human K562 cells assessed as necrotic cells after 72 hrs by annexin V-FITC/propidium iodide staining based flow cytometry (reference value: 7.23%); type: functional; procedure, shortened: as §2
[36] = test system: K562; experiment: Induction of cell cycle arrest in human K562 cells assessed as accumulation at G0/G1 phase after 72 hrs by propidium iodide staining-based flow cytometry (reference value: 45.92%); type: functional; procedure, shortened: as §1

SMILES | Activity [1] [%] | Activity [2] [%] | Activity [3] [%] | Activity [4] [%] | Activity [5] [%] | Activity [6] [%] | Activity [10] [%] | Activity [11] [%] | Activity [12] [%] | Activity [13] [%] | Activity [15] [%] | Activity [17] [%] | Activity [18] [%] | Activity [19] [%] | Activity [20] [%] | Activity [22] [%] | Activity [23] [%] | Activity [24] [%] | Activity [25] [%] | Activity [26] [%] | further results
NC(=O)c1csc([C@@H]2O[C@H](CO)[C@@H](O)[C@H]2N)n1 | 20.06 | 3.21 | 46.33 | 2.92 | 3.52 | 4.97 | 11.32 | 10.18 | 10.01 | 1.4 | 34.08 | 66.51 | 71.33 | 12.02 | 22.07 | 32.21 | 38.2 | 9.06 | 112.54 | 12.16 | IC50 [7]: > 100 µM; IC50 [8]: > 100 µM; IC50 [9]: > 100 µM; IC50 ([14]; raji): 2.59 µM; IC50 [16]: > 100 µM; IC50 ([21]; hela): 0.15 µM; Activity [27]: 17.57%; Activity [28]: 22.56%; Activity [29]: 7.11%; Activity [30]: 33.39%; Activity [31]: 6.48%; IC50 ([32]; k562): 0.51 µM; Activity [33]: 13.52%; IC50 ([34]; hl-60): 12.2 µM; Activity [35]: 8.02%; Activity [36]: 40.24%
Cl.NC(=O)c1csc([C@@H]2O[C@H](CO)[C@@H](O)[C@H]2N)n1 | 15.16 | 14.5 | 47.22 | 4.53 | 2.16 | 3.6 | 24.41 | 7.67 | 66.48 | 2.61 | 33.29 | 66.3 | 78.24 | 8.99 | 16.6 | 35.02 | 11.52 | 16.22 | 81.99 | 11.26 | IC50 ([14]; raji): 9.28 µM; IC50 ([21]; hela): > 100 µM; Activity [27]: 10.71%; Activity [28]: 22.33%; Activity [29]: 6.22%; Activity [30]: 30.26%; Activity [31]: 5.11%; IC50 ([32]; k562): > 100 µM; Activity [33]: 11.13%; IC50 ([34]; hl-60): 0.02 µM; Activity [35]: 6.88%; Activity [36]: 44.32%
COc1cccc(C(=O)N[C@@H]2[C@H](O)[C@@H](CO)O[C@H]2c2nc(C(N)=O)cs2)c1 | 9.41 | 26.7 | 46.71 | 2.76 | 4.66 | 3.68 | 37.39 | 8.67 | 111.75 | 4.44 | 34 | 69.98 | 77.99 | 8.16 | 104.69 | 39.45 | 82.68 | 47.76 | 89.53 | 12.04 | IC50 [7]: 23.6 µM; IC50 [8]: > 100 µM; IC50 [9]: 9.54 µM; IC50 ([14]; Homo sapiens, Raji, 72 h): 6.29 µM; IC50 [16]: > 100 µM; IC50 ([21]; Homo sapiens, HeLa, 72 h): > 100 µM; Activity [27]: 11.88%; Activity [28]: 16.45%; Activity [29]: 10.33%; Activity [30]: 37.07%; Activity [31]: 5.19%; IC50 ([32]; Homo sapiens, K562, 72 h): > 100 µM; Activity [33]: 10.84%; IC50 ([34]; Homo sapiens, HL-60, 72 h): 2.69 µM; Activity [35]: 10.82%; Activity [36]: 43.13%
NC(=O)c1csc([C@@H]2O[C@H](CO)[C@@H](O)[C@H]2O)n1 [TIAZOFURIN] | 7.55 | 27.2 | 53.16 | 41.24 | 37.25 | 3.76 | 44.51 | 11.58 | 57.93 | 2.22 | 33.62 | 15.58 | 79.36 | 3.79 | 47.68 | 37.08 | 15.38 | 16.16 | 111.01 | 5.74 | IC50 [9]: 1.78 µM; Activity [27]: -0.34%; Activity [28]: 29.42%; Activity [29]: 10.71%; Activity [30]: 13.71%; Activity [31]: 5.27%; IC50 ([32]; Homo sapiens, K562, 72 h): 1.89 µM; Activity [33]: 24.99%; IC50 ([34]; Homo sapiens, HL-60, 72 h): 0.19 µM; Activity [35]: 13.76%; Activity [36]: 35.66%
[N-]=[N+]=N[C@@H]1[C@H](O)[C@@H](CO)O[C@H]1c1nc(C(N)=O)cs1 | 11.6 | 17.3 | 42.8 | 3 | 12.4 | -0.82 | 70.23 | 4.8 | 103.8 | 2.93 | 35.04 | 74.34 | 83.58 | 10.94 | 47.06 | 42.67 | 34.23 | 31.53 | 85.6 | 11.82 | IC50 [7]: > 100 µM; IC50 [8]: > 100 µM; IC50 [9]: 0.004 µM; IC50 ([14]; Homo sapiens, Raji, 72 h): > 100 µM; IC50 [16]: > 100 µM; IC50 ([21]; Homo sapiens, HeLa, 72 h): 4.08 µM; Activity [27]: 10.73%; Activity [28]: 16.67%; Activity [29]: 5.33%; Activity [30]: 38.06%; Activity [31]: 0.69%; IC50 ([32]; Homo sapiens, K562, 72 h): 0.31 µM; Activity [33]: 10.9%; IC50 ([34]; Homo sapiens, HL-60, 72 h): > 100 µM; Activity [35]: 5.99%; Activity [36]: 42.24%
